ATG4B inh: ATG4B (human) cysteine protease inhibition; ATG4B cleavage of LC3-PLA2, NBD-HPC fluorescence, 1 h; 340,000 tested, 0.51% active; inhibition, % at 8.33 µM; Q9Y4P1; in the data active means inhibition above about 40%
Target sequence (Q9Y4P1 whole entry, looked up): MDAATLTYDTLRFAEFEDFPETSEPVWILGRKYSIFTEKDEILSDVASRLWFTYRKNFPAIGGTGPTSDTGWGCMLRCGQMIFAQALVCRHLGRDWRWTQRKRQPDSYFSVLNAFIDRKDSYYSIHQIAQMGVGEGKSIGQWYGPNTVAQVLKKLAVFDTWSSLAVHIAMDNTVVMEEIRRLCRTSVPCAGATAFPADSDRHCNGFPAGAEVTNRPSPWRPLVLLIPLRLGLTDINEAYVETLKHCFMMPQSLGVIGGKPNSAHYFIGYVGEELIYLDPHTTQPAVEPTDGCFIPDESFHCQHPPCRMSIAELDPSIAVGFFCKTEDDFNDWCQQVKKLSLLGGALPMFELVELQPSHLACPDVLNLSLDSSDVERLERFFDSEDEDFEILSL
MT1-MMP act inh: MT1-MMP (human) activation inhibition; HT1080 RFP-PRO-GFP cells, GFP/RFP ratio fluorescence, overnight; percent of plate control window, DMSO zero; P50281; GFP/RFP ratio change, % at 20 µM; 360,000 tested, 0.061% active;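 active means GFP/RFP ratio change of at least 30% with cell ATP level not reduced by more than half and red fluorescence within 50% of control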
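Assay system: HT1080 RFP-PRO-GFP cells. Benchmarks: DMSO vehicle wells and RFP-L50D-GFP reporter cell wells. Times: overnight cell settling, then overnight compound exposure, 37 °C, 5% CO2. Compound: 20 µM single dose, 1% DMSO. Read-out basis: GFP/RFP fluorescence ratio.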
SKN-1 inh: blocks SKN-1 activity in C. elegans | C. elegans VP596 Pgst-4::GFP/RFP ratio, acrylamide-induced, 24 h | inhibition, % at 21.8 µM | 360,000 tested, 0.49% active | AID 624304;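 active means interference check ratio from 0.5 to 1.5 plus GFP to RFP signal ratio inhibition reaching or exceeding a fixed threshold, cut at about 30% in these data, passing the limit was not always enough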
MPTP inh: permeability transition pore inhibition; inhibition, % at 10 µM; isolated mouse mitochondria, Ca2+ swelling absorbance, 30 min; 360,000 tested, 1.4% active; AID 602449;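 active means inhibition of 50% or more, scaled per plate between neutral and stimulator controls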;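 further: 0% = DMSO wells given calcium and 100% = 1 mM EGTA wells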
MPTP counter: Rhodamine 123 counter-screen of mitochondrial pore hits | isolated mitochondria, membrane potential, Rhodamine 123 fluorescence | shares compounds with MPTP inh | 5,000 tested, 78% active | inhibition, % at 10 µM | AID 624504; in the data active means inhibition above about 22%;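 further: 0% = DMSO vehicle and 100% = positive control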
MPTP abs DR: MPTP inhibition, dose response swelling confirmation. shares compounds with MPTP inh. isolated mitochondria swelling, absorbance. IC50, µM. 780 tested, 58% active; in the data active means IC50 below about 20 µM
MPTP counter DR: active in counter-screen for permeability transition pore inhibitors | shares compounds with MPTP inh | isolated mitochondria counterscreen, fluorescence read-out | IC50, µM | 780 tested, 49% active | AID 651564; in the data active means IC50 below about 80 µM
* hit, by the source's call; i = inactive; . = no result shown. Compounds with a hit are over-represented: about 2.3% of the library has one in this group of screens.

SMILES	ATG4B inh	MT1-MMP act inh	SKN-1 inh	MPTP inh	MPTP counter	others
Cc1ccc(OCCN2CCN(c3ncnc4sc(C)c(C)c34)CC2)cc1	0	7	-3	97*	90*
Cc1cc(N2CCN(C)CC2)ccc1NC(=O)c1ccc(-c2ccc(Cl)cc2)o1	5	-1	10	54*	-18
O=C(Nc1cccc([N+](=O)[O-])c1)Nc1ccc2c(c1)CCC2	9	0	-5	86*	76*
CN(C)S(=O)(=O)c1cc(NC(=O)CSc2ncc(C(F)(F)F)cc2Cl)ccc1Cl	-11	-2	10	74*	86*
O=[N+]([O-])c1ccc(Nc2ccc3ccccc3c2)nc1	-17	6	19	78*	59*
CCCC[C@@H]1CNCCN1CCc1cccc2ccccc12	2	-6	3	65*	-10	MPTP abs DR=12*;MPTP counter DR=>80
COc1ccc(/C=C2\SC(=S)N(CCC(=O)N(CCO)c3ccccc3)C2=O)cc1OC	-6	-5	-6	1	.
CCCCn1c(N)c(N(C)C(=O)C2CC(=O)N(Cc3ccco3)C2)c(=O)[nH]c1=O (stereo not drawn)	8	-1	8	-2	.
C[C@@H]1CCCCO[C@H](CN(C)C(=O)Nc2ccccc2)[C@@H](C)CN([C@H](C)CO)C(=O)c2cc(NS(=O)(=O)c3cn(C)cn3)ccc2O1	.	1	-12	-3	.
Oc1c(C=C2N=c3ccccc3=N2)sc(=S)n1C1CCCCC1	2	8	3	77*	-7	MPTP abs DR=>100;MPTP counter DR=>80
O=C(CCSc1nc2ccccc2s1)N/N=C/c1c(O)ccc2ccccc12	2	-2	16	77*	63*
CN1CCN(C2=Cc3ccccc3Sc3cc(F)ccc32)CC1	-9	-9	21	98*	-9
COc1ccccc1CN1CC(C(=O)N(C)CCc2nc3ccc(F)cc3[nH]2)CCC1=O (stereo not drawn)	-4	1	-7	0	.
O=C(Nc1ccc(Br)cc1)Nc1ccccc1F	-9	-2	11	80*	90*
CCOc1ccc(C(C)=O)cc1CN1C(=O)NC(C)(C2CC2)C1=O (stereo not drawn)	-7	1	6	-1	.
CC1CCN(CCOc2ccc(Cl)c(Cl)c2)CC1	2	5	7	14	.
O=C(c1ccc(NC(=S)Nc2ccc(Cl)c(Cl)c2)cc1)N1CCCC1	19	-1	6	103*	92*
O=C(CN(C(=O)c1ccccc1Cl)C1CCCCC1)Nc1ccc(Cl)c([N+](=O)[O-])c1	1	-15	-9	88*	80*
CCCc1ccc(C2C3=C(CC(C)(C)CC3=O)NC3=C2C(=O)c2ccccc23)cc1 (stereo not drawn)	21	-37	8	81*	52*
CN(c1cccc(NC(=O)Nc2cccc(Cl)c2)c1)S(C)(=O)=O	-1	-2	9	6	.
N#CC(C#N)=NNc1ccc(S(=O)(=O)N2CCCC2)cc1	31	1	-5	99*	90*
CC(=O)c1ccc(NC(=S)NC(C)c2ccc(Cl)cc2Cl)cc1 (stereo not drawn)	-3	6	-18	95*	69*
NC(=S)n1[nH]c(-c2ccc([N+](=O)[O-])cc2)c(N=Nc2cccc([N+](=O)[O-])c2)c1=O	34	-12	6	108*	76*
COc1ccc(C)cc1Nc1n[n+](-c2ccccc2)c(-c2c(OC)ccc3ccccc23)s1	12	10	6	100*	105*
O=C(Nc1ccc(F)cc1)Nc1nnc(Cc2ccccc2F)s1	-9	3	5	58*	77*
SMILES	ATG4B inh	MT1-MMP act inh	SKN-1 inh	MPTP inh	MPTP counter	others
O=C1CCC(C(=O)Nc2cccc(C(F)(F)F)c2)N1 (stereo not drawn)	5	1	13	-1	.
Cc1ccc(CN2CCSc3ccc(C(=O)N4CCN(c5ncccn5)CC4)cc32)cc1	16	-4	-4	66*	95*
Cc1ccc(NC(=O)CN2C(=O)NC3(CCCc4ccccc43)C2=O)c([N+](=O)[O-])c1 (stereo not drawn)	-4	0	2	-1	.
CCC(C)c1ccc(NC(=S)NCc2cccs2)cc1 (stereo not drawn)	28	5	23	97*	85*
Cc1cccc(CN2CCN(C3CN(Cc4ccc(F)cc4)S(=O)(=O)C3)CC2)c1 (stereo not drawn)	.	7	-1	0	.
Cc1nc2ccccc2c2c1CC(C(C)(Cl)Br)O2 (stereo not drawn)	-4	1	13	60*	84*
O=C1/C(=C/c2cccs2)SC(=S)N1NS(=O)(=O)c1ccccc1	-2	0	19	3	.
CN(C)Cc1c(C(=O)N/N=C/c2ccccc2OCc2c(F)cccc2Cl)nnn1-c1nonc1N	-2	-9	2	0	.
CC(C(=O)Nc1ccccc1Br)c1ccc([N+](=O)[O-])cc1 (stereo not drawn)	-2	3	-10	2	.
COc1ccc(CNc2ncnc3c2[nH]c2cc(OC)c(OC)cc23)cc1	-7	14	9	14	.
COc1cc(NC(=O)N2CCc3nc(NCc4cccc(Oc5ccccc5)c4)ncc3C2)cc(OC)c1OC	.	3	17	2	.
NC(=O)CC(NC(=O)Cc1cccc2ccccc12)c1ccc(N2CCCCCC2)c([N+](=O)[O-])c1 (stereo not drawn)	-12	0	7	0	.
S=C(Nc1ccc(Br)cc1)NC1CCCCC1	18	1	4	97*	99*
CCCCCCCC(=O)NNC(=O)Cc1ccccc1	2	7	12	-2	.
COc1ccc2nc(/C(C#N)=C\c3ccc(Oc4ccc([N+](=O)[O-])cn4)cc3)[nH]c2c1	9	-14	12	11	.
Cc1ccc(S(=O)(=O)NNC(=O)Nc2cccc(C)c2C)c(C)c1	-8	0	6	-1	.
CC(C)NC(=O)C1(C)CCN1C(=O)C(c1ccccc1)c1ccccc1 (stereo not drawn)	.	8	21	0	.
COc1ccc(CCC(=O)Nc2ccc(Cl)c(S(=O)(=O)N3CCCC3)c2)cc1	-1	-3	-7	96*	85*
CCOC(=O)c1ccc(Oc2c(C)oc3cc(OS(C)(=O)=O)ccc3c2=O)cc1	-2	-1	6	-1	.
COC(=O)c1cc(S(=O)(=O)NCC2CCN(CCc3cccs3)CC2)c[nH]1	-5	-2	7	-1	.
CCN1CCN(CCOc2ccc(Cl)cc2)CC1	13	0	2	1	.
CCCOc1ccc(C(C(=O)OCCN(CC)CC)c2ccccc2)cc1 (stereo not drawn)	-7	2	4	82*	-1	MPTP abs DR=i;MPTP counter DR=73*
Cc1n[nH]c(C)c1CCCCOc1ccccc1[N+](=O)[O-]	7	-5	21	85*	74*
COc1ccc(NC(=O)Cc2csc(NC(=O)Nc3ccccc3OC)n2)cc1	.	2	18	1	.
CCOC(=O)C1=CN(Cc2ccco2)S(=O)(=O)N(CC)C1c1ccc(C(F)(F)F)cc1 (stereo not drawn)	6	-9	11	-2	.
Cc1ccc(NNC(=O)c2ccno2)cc1Cl	1	3	5	2	.
O=C(CN1CCN(c2cccc(C(F)(F)F)c2)CC1)Nc1cccc(C(F)(F)F)c1	-5	1	-14	4	.
O=C(Nc1ccccc1)Nc1ccc(Br)c(Cl)c1	3	-11	-1	79*	85*

Screening data as filed in PubChem.
